According to ChEMBL document CHEMBL1165950, “Design and synthesis of new potent anticancer pyrazoles with high FLT3 kinase inhibitory selectivity” (Bioorg Med Chem, 2010):

How the values were obtained:
Assay type in all cases: functional
SNB-19 = experiment: Cytotoxicity against human SNB19 cells assessed as cell growth at 0.001 uM after 48 hrs by sulforhodamine B assay; details: SNB-19, 48 h, read-out: Activity
OVCAR-4 = experiment: Cytotoxicity against human OVCAR4 cells assessed as cell growth at 100 nM after 48 hrs by sulforhodamine B assay; details: OVCAR-4, 48 h, read-out: Activity
HOP-62 = experiment: Cytotoxicity against human HOP62 cells assessed as cell growth at 0.001 uM after 48 hrs by sulforhodamine B assay; details: HOP-62, 48 h, read-out: Activity
PC-3 = experiment: Cytotoxicity against human PC3 cells assessed as cell growth at 0.001 uM after 48 hrs by sulforhodamine B assay; details: PC-3, 48 h, read-out: Activity
EKVX [1] = experiment: Cytotoxicity against human EKVX cells assessed as cell growth at 100 nM after 48 hrs by sulforhodamine B assay; details: read-out: Activity
HCT-116 = experiment: Cytotoxicity against human HCT116 cells assessed as cell growth at 1 uM after 48 hrs by sulforhodamine B assay; details: HCT-116, 48 h, read-out: Activity
SK-MEL-5 = experiment: Cytotoxicity against human SK-MEL-5 cells assessed as cell growth at 10 uM after 48 hrs by sulforhodamine B assay; details: SK-MEL-5, 48 h, read-out: Activity
OVCAR-8 = experiment: Growth inhibition of human OVCAR8 cells after 48 hrs by sulforhodamine B assay; details: OVCAR-8, 48 h
How it was run: (§1)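 NCI 60-cell screen, five-dose mode. Cells grown in RPMI 1640 with 5% FBS and 2 mM L-glutamine and plated at 5000-40,000 cells/well according to doubling time. After 24 h preincubation, a Tz plate was TCA-fixed. Five concentrations (10-fold or 1/2 log dilutions) were applied for 48 h at 37 °C. SRB staining read at 515 nm. IC50 taken from [(Ti-Tz)/(C-Tz)]×100 = 50.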

HCT-15 [2] = experiment: Growth inhibition of human HCT15 cells after 48 hrs by sulforhodamine B assay; details: HCT-15, 48 h; how it was run: as §1
EKVX [3] = experiment: Growth inhibition of human EKVX cells after 48 hrs by sulforhodamine B assay
How it was run: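 NCI five-dose SRB assay in RPMI 1640 with 5% FBS and 2 mM L-glutamine. Cells were preincubated 24 h, then exposed 48 h at 37 °C to five concentrations (10-fold or half-log serial dilutions from DMSO stocks). TCA fixation, SRB staining, and absorbance at 515 nm followed. IC50 was taken where [(Ti−Tz)/(C−Tz)]×100 = 50, with Tz as time-zero cell density.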

SK-OV-3 = experiment: Cytotoxicity against human SKOV3 cells assessed as cell growth at 100 nM after 48 hrs by sulforhodamine B assay; details: SK-OV-3, 48 h, read-out: Activity
ACHN [4] = experiment: Cytotoxicity against human ACHN cells assessed as cell growth at 1 uM after 48 hrs by sulforhodamine B assay; details: read-out: Activity
How it was run: (§2)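 NCI-60 five-dose screen. Cells were grown in RPMI 1640 with 5% FBS and 2 mM L-glutamine, plated at 5000–40,000 cells/well and preincubated for 24 h. Time-zero plates were TCA-fixed. DMSO-solubilized drug was added at five concentrations (10-fold or ½-log serial dilutions) for 48 h at 37 °C, 5% CO2. Cells were TCA-fixed, stained with 0.4% SRB and read at 515 nm. Percent growth used time-zero, control and test absorbances.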

K562 = experiment: Cytotoxicity against human K562 cells assessed as cell growth at 100 nM after 48 hrs by sulforhodamine B assay; details: K562, 48 h, read-out: Activity
BT-549 = experiment: Cytotoxicity against human BT549 cells assessed as cell growth at 1 uM after 48 hrs by sulforhodamine B assay; details: BT-549, 48 h, read-out: Activity; how it was run: as §2
ACHN [5] = experiment: Cytotoxicity against human ACHN cells assessed as cell growth at 10 uM after 48 hrs by sulforhodamine B assay; details: read-out: Activity; how it was run: as §2
UACC-62 = experiment: Cytotoxicity against human UACC62 cells assessed as cell growth at 0.001 uM after 48 hrs by sulforhodamine B assay; details: UACC-62, 48 h, read-out: Activity
MOLT-4 = experiment: Growth inhibition of human MOLT4 cells after 48 hrs by sulforhodamine B assay; details: MOLT-4, 48 h; how it was run: as §1
HL-60(TB) = experiment: Growth inhibition of human HL-60(TB) cells after 48 hrs by sulforhodamine B assay; details: HL-60, 48 h
How it was run: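 NCI 60-cell SRB screen. Cells in RPMI 1640 with 5% FBS and 2 mM L-glutamine are preincubated 24 h, then exposed to five concentrations (10-fold or 1/2-log dilutions from DMSO stock) for 48 h at 37 °C. Suspension cells are fixed with 80% TCA (final 16%), and A515 is read. IC50 is taken as the concentration where [(Ti−Tz)/(C−Tz)]×100 = 50, i.e. 50% reduction in net protein increase.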

UO-31 = experiment: Cytotoxicity against human UO31 cells assessed as cell growth at 10 uM; details: read-out: Activity
How it was run: (§3)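 NCI-60 screen: cells grown in RPMI 1640 with 5% FBS and 2 mM L-glutamine, plated at 5000–40,000 cells/well according to doubling time, and preincubated 24 h at 37 °C, 5% CO2. The single 10 µM dose (DMSO stock) was added, then incubated 48 h. Cells were TCA-fixed and stained with 0.4% SRB, read at 515 nm, and growth % calculated against time-zero and control plates.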

[6] = Cytotoxicity against human Hs 578T cells assessed as cell growth at 0.01 uM after 48 hrs by sulforhodamine B assay; details: read-out: Activity
TK-10 = experiment: Growth inhibition of human TK10 cells after 48 hrs by sulforhodamine B assay; details: TK-10, 48 h; how it was run: as §1
COLO 205 = experiment: Cytotoxicity against human COLO205 cells assessed as cell growth at 100 nM after 48 hrs by sulforhodamine B assay; details: COLO 205, 48 h, read-out: Activity
MDA-MB-231 = experiment: Cytotoxicity against human MDA-MB-231 cells assessed as cell growth at 10 uM after 48 hrs by sulforhodamine B assay; details: MDA-MB-231, 48 h, read-out: Activity
U-251 = experiment: Cytotoxicity against human U251 cells assessed as cell growth at 0.01 uM after 48 hrs by sulforhodamine B assay; details: U-251, 48 h, read-out: Activity
HCT-15 [7] = experiment: Cytotoxicity against human HCT15 cells assessed as cell growth at 1 uM after 48 hrs by sulforhodamine B assay; details: HCT-15, 48 h, read-out: Activity
MDA-MB-435 = experiment: Cytotoxicity against human MDA-MB-435 cells assessed as cell growth at 10 uM; details: read-out: Activity; how it was run: as §3
[8] = read-out: LC50 (the source's name)

Structure (SMILES): COc1cc(C)cc(-c2nn(CC#N)cc2-c2ccnc(-c3ccc(N(C)C)cc3)c2)c1
- growth at 0.001 µM (SNB-19): 102%
- growth at 0.1 µM (OVCAR-4): 33%
- growth at 0.001 µM (HOP-62): 108%
- growth at 0.001 µM (PC-3): 97%
- growth at 0.1 µM (EKVX [1]): 43%
- growth at 1 µM (HCT-116): -41%
- growth at 10 µM (SK-MEL-5): -66%
- GI50 (OVCAR-8): 0.522 µM
- TGI (OVCAR-8): 41.6 µM
- CC50 (OVCAR-8; [8]): > 100 µM
- GI50 (HCT-15 [2]): 0.35 µM
- TGI (HCT-15 [2]): 8.79 µM
- CC50 (HCT-15 [2]; [8]): > 100 µM
- GI50 (EKVX [3]): 0.696 µM
- TGI (EKVX [3]): > 10 µM
- CC50 (EKVX [3]; [8]): > 100 µM
- growth at 0.1 µM (SK-OV-3): -6%
- growth at 1 µM (ACHN [4]): 2%
- growth at 0.1 µM (K562): 10%
- growth at 1 µM (BT-549): -10%
- growth at 10 µM (ACHN [5]): -18%
- growth at 0.001 µM (UACC-62): 91%
- GI50 (MOLT-4): 0.626 µM
- LC50 (MOLT-4): > 100 µM
- TGI (MOLT-4): > 100 µM
- GI50 (HL-60(TB)): 0.293 µM
- LC50 (HL-60(TB)): > 100 µM
- TGI (HL-60(TB)): 0.923 µM
- growth at 10 µM (UO-31): 37.9%
- growth at 0.01 µM [6]: 100%
- GI50 (TK-10): 0.101 µM
- TGI (TK-10): 78.9 µM
- CC50 (TK-10; [8]): > 100 µM
- growth at 0.1 µM (COLO 205): -15%
- growth at 10 µM (MDA-MB-231): 4%
- growth at 0.01 µM (U-251): 105%
- growth at 1 µM (HCT-15 [7]): -1%
- growth at 10 µM (MDA-MB-435): -22.6%
